# In paper PMC2889198 (Bioconjugate chemistry, 2009):
# Assays:
# His6-tagged peptide […] = assay: SPR binding kinetics of tris-NTA chip with His6-peptide; conditions: for ka Instant association rate constant / kd Instant dissociation rate constant: 25 °C, 1:1 binding model; for Kd: read-out: KD Equilibrium dissociation constant, 25 °C, 1:1 binding model
# [1] = test system: Androgen receptor N-terminal domain (AR-NTD), C-terminal His6-tag; assay: SPR binding kinetics of tris-NTA chip with His6-tagged AR-NTD; conditions: for kd Instant dissociation rate constant / ka Instant association rate constant: 25 °C, 1:1 binding model; for ka Instant association rate constant: Ni(II)-activated tris-NTA; for Kd: read-out: KD Equilibrium dissociation constant, 25 °C, 1:1 binding model
# Summary of the method: (§1)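 Streptavidin chip washed with 50 mM NaOH/1 M NaCl and run in HBS-P pH 7.4 at 25 °C. Flow cell 1 is a blank; the others carry biotin-tris-NTA at about 50 RU. Each cycle: 5 mM NiCl2 activation, His6-protein injection (1–10 nM; mKate in 1 nM steps, 7 nM omitted), 0.3 M EDTA strip, 0.25% SDS/0.5 M NaCl rinse. Duplicates, double-referenced, global 1:1 Langmuir fit.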
# [2] = test system: Tumor necrosis factor alpha-stimulated gene-6 (TSG6), C-terminal His6-tag; assay: SPR binding kinetics of tris-NTA chip with His6-tagged TSG6; conditions: for ka Instant association rate constant / kd Instant dissociation rate constant: 25 °C, 1:1 binding model; for Kd: read-out: KD Equilibrium dissociation constant, 25 °C, 1:1 binding model
# Summary of the method: as §1
# [3] = test system: Monomeric Katushka (mKate), C-terminal His6-tag; assay: SPR binding kinetics of tris-NTA chip with His6-mKate; conditions: for kd Instant dissociation rate constant / ka Instant association rate constant: 25 °C, 1:1 binding model; for ka Instant association rate constant: 1~10 nM analyte; for Kd: read-out: KD Equilibrium dissociation constant, 25 °C, 1:1 binding model
# Summary of the method: as §1
# [4] = biological target: T1, Yeast cytosine deaminase (yCD), C-terminal His6-tag (Saccharomyces cerevisiae, UniProt Q12178); assay: SPR binding kinetics of tris-NTA chip with His6-tagged yCD; conditions: for kon: read-out: ka Instant association rate constant; for koff: read-out: kd Instant dissociation rate constant
# T1 sequence (Q12178 with tags, fused parts or gaps): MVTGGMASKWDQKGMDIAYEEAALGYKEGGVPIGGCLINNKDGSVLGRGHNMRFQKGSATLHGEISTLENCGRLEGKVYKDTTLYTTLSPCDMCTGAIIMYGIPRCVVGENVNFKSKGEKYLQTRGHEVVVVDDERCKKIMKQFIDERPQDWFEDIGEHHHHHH
# Summary of the method: as §1
# [5] = biological target: hexahistidine (His6) tagged proteins; conditions: read-out: equilibrium dissociation constant KD between mono-NTA and His6; cited from earlier work
SMILES,ka Instant association rate constant (His6-tagged peptide […]),kd Instant dissociation rate constant (His6-tagged peptide […]),Kd (His6-tagged peptide […]) [nM],kd Instant dissociation rate constant [1],ka Instant association rate constant [1],Kd [1] [nM],ka Instant association rate constant [2],kd Instant dissociation rate constant [2],Kd [2] [nM],kd Instant dissociation rate constant [3],ka Instant association rate constant [3],Kd [3] [nM],kon [4] [M⁻¹ s⁻¹],koff [4] [s⁻¹],Kd [5] [nM]
O=C(O)CN(CC(=O)O)[C@@H](CCCCNC(=O)CCOCCOCCOCCOCCNC(=O)CN(CC(=O)NCCOCCOCCOCCOCCC(=O)NCCCC[C@@H](C(=O)O)N(CC(=O)O)CC(=O)O)[C@@H](CCCCNC(=O)CCCC[C@@H]1SC[C@@H]2NC(=O)N[C@@H]21)C(=O)NCCOCCOCCOCCOCCC(=O)NCCCC[C@@H](C(=O)O)N(CC(=O)O)CC(=O)O)C(=O)O [Compound 6a],3.09 10^5 M^−1 S^−1,3.97 10^−3 S^−1,12.8,1.29 10^−3 S^−1,0.94 10^5 M^−1 S^−1,13.7,6.89 10^5 M^−1 S^−1,4.84 10^−3 S^−1,7.03,1.53 10^−3 S^−1,5.38 10^5 M^−1 S^−1,2.84,–,–,–
O=C(O)CN(CC(=O)O)[C@@H](CCCNC(=O)CN(CC(=O)NCCC[C@@H](C(=O)O)N(CC(=O)O)CC(=O)O)[C@@H](CCCCNC(=O)CCCC[C@@H]1SC[C@@H]2NC(=O)N[C@@H]21)C(=O)NCCC[C@@H](C(=O)O)N(CC(=O)O)CC(=O)O)C(=O)O [Compound 6c],2.19 10^5 M^−1 S^−1,0.72 10^−3 S^−1,3.29,0.27 10^−3 S^−1,1.44 10^5 M^−1 S^−1,1.87,3.92 10^5 M^−1 S^−1,0.008 10^−3 S^−1,0.02,0.43 10^−3 S^−1,10.6 10^5 M^−1 S^−1,0.4,197000,0.00059,–
O=C(O)CN(CC(=O)O)[C@@H](CCCCNC(=O)CN(CC(=O)NCCCC[C@@H](C(=O)O)N(CC(=O)O)CC(=O)O)[C@@H](CCCCNC(=O)CCCC[C@@H]1SC[C@@H]2NC(=O)N[C@@H]21)C(=O)NCCCC[C@@H](C(=O)O)N(CC(=O)O)CC(=O)O)C(=O)O [Compound 6b],1.86 10^5 M^−1 S^−1,1.85 10^−3 S^−1,9.95,1.40 10^−3 S^−1,0.81 10^5 M^−1 S^−1,17.3,19.4 10^5 M^−1 S^−1,5.78 10^−3 S^−1,3,–,–,–,119000,0.00083,–
"O=C(O)CN(CC(=O)O)CC(=O)O [NTA, Nitrilotriacetic acid]",–,–,–,–,–,–,–,–,–,–,–,–,–,–,10000
